Assay outcomes as filed in PubChem.
TNAP inh no acc: human TNAP enzyme inhibitors, primary screen, biochemical, luminescent, no phosphate acceptor, uHTS; 0.26% of 200,000 active; purified TNAP, CDP-star luminescence, 30 min; AID 1012, 2008; Alkaline phosphatase, tissue-nonspecific isozyme (Homo sapiens), P05186; inhibition, % at 20 µM;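 active means tissue-nonspecific alkaline phosphatase inhibition above about 50% at 20 µM in the single-dose screen, limit read from the data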;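 further: 0% = DMSO negative control and 100% = EDTA positive control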
Target sequence (P05186 whole entry, looked up): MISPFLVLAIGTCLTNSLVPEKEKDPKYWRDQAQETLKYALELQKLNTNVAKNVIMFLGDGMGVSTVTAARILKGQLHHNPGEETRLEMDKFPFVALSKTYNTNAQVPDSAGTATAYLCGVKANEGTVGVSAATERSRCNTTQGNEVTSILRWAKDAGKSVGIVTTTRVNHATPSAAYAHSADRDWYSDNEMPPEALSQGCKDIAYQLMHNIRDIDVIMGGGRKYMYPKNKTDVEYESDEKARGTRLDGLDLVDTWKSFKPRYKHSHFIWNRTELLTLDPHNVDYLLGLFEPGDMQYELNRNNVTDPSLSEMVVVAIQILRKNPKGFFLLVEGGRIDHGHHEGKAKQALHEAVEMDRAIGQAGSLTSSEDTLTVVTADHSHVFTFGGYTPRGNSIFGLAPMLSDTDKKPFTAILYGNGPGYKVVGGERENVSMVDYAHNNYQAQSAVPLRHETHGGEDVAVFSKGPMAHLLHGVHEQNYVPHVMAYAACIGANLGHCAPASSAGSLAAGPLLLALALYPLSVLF
TNAP act hi DEA: TNAP activators at high phosphate acceptor level, primary screen, biochemical, luminescence, uHTS | activation factor at 20 µM | 200,000 tested, under 10 active | purified TNAP, CDP-star luminescence, 1 M DEA, 30 min; active compounds read high; 0 = EDTA background, 1 = DMSO-only activity | Alkaline phosphatase, tissue-nonspecific isozyme (Homo sapiens), P05186 | AID 1136, 2008;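 active means activation factor at least 2 at 20 µM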
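Dosing: 20 µM single point. System: human TNAP. Amount: TNAP 1/800 final. Incubation: 30 min, room temperature. Read-out: TNAP activation factor scaled between EDTA and DMSO control wells. Signal: luminescence from CDP-star hydrolysis. Medium: 1 M DEA, pH 9.8, Mg2+, Zn2+. Control set: EDTA negative control, DMSO positive control.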
PMI act hi M6P: human PMI activators, high substrate, primary screen, biochemical, fluorescence intensity, near-saturating mannose 6-phosphate; coupled PMI enzyme assay, resazurin fluorescence, 20 min; active compounds read high; 1 = untreated enzyme, 0 = substrate-free blank; activation factor at 20 µM; 0.34% of 190,000 active; AID 1216, 2008;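 active means activation factor of 2 or more at 20 µM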
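Test system: human PMI in coupled enzyme assay; Input: PMI at 15 ng/mL final; Medium: HEPES buffer, pH 7.4; Schedule: 20 min incubation at room temperature; Technique: resorufin fluorescence at Ex 544/Em 590 nm; Compound: 20 µM single dose; Probe or stimulus: Near-saturating mannose-6-phosphate, 1.0 mM.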
PMI act: activators of human PMI, primary screen, biochemical, fluorescence intensity, near-Km mannose 6-phosphate; Mannose-6-phosphate isomerase (Homo sapiens), P34949; purified human PMI, coupled resazurin fluorescence, 20 min; active compounds read high; 1 = vehicle control, 0 substrate-free wells; activation factor at 20 µM; 0.005% of 190,000 active;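 active means activation factor of 2 or more at 20 µM, relative to plate controls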
TNAP inh hiacc: human TNAP enzyme inhibitors, primary screen, biochemical, luminescent, high phosphate acceptor level, uHTS | Alkaline phosphatase, tissue-nonspecific isozyme (Homo sapiens), P05186 | purified TNAP, CDP-star luminescence, 1 M DEA | inhibition, % at 20 µM | 0.03% of 200,000 active;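 active means over 50% inhibition of tissue-nonspecific alkaline phosphatase at 20 µM in the single-dose screen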;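 further: plate controls were DMSO wells for no effect and EDTA-quenched wells as full inhibition for full effect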
* marks the source's active call; other numbers are inactive results. Hits are enriched below; roughly 0.64% of the tested compounds scored in any of these assays.

SMILES | TNAP inh no acc | TNAP act hi DEA | PMI act hi M6P | PMI act | TNAP inh hiacc
Cc1ccc([N+](=O)[O-])cc1NCC(=O)NN | 78.7* | 1 | 0.9 | 1 | -0.5
COc1ccccc1-c1nc(NC(C)=O)n[nH]1 | 92.9* | 1 | 1 | 1 | 0.1
Cc1ccc(-c2nc(N=Nc3ccc(O)cc3)n[nH]2)cc1 | 68.5* | 0.7 | 1 | 1.1 | 33.3
COCCCNC(=O)c1cccn2c(=O)c3cc4ccccc4cc3nc12 | -4.1 | 1 | 1.9 | 1.5 | -2.0
CCSc1cc(C2C(C(=O)OC)=C(C)NC3=C2C(=O)CCC3)c(C)o1 (configuration not stated) | -12.2 | 1.1 | 2.1* | 1.1 | -6.9
N#CCCn1cc(/C=N/NC(N)=S)c(-c2ccccc2)n1 | 56.1* | 1 | 1.1 | 1.1 | 0.1
O=C(N/N=C/c1ccncc1)c1cccc(N/N=C/c2ccncc2)c1 | -14.5 | 1 | 1.2 | 1.4 | -4.5
COc1ccccc1C(=O)Nc1ccc2c(c1)nc1n2CCSC1 | 67.6* | 1 | 0.7 | 0.9 | 2.4
NC(=O)c1ccc(-n2nnnc2SCC(=O)c2ccc(O)c(O)c2)cc1 | 82.4* | 0.9 | 1.1 | 0.7 | 14.8
CCOc1cc(CNCc2cccnc2)ccc1OCC(=O)NC(C)(C)C | -4.0 | 1.1 | 1.2 | 1.2 | -5.4
CC(C)c1ccc(/C=N/Nc2ccc(C(=O)O)cc2)cc1 | -7.6 | 1 | 2.5* | 1.8 | 0.9
c1ccc(-c2nnc(CN3CCCc4ccccc43)o2)cc1 | -10.9 | 1 | 2.1* | 1.5 | -4.5
Clc1ccc(-c2cn3cccnc3n2)cc1Cl | -9.9 | 1 | 2* | 1.5 | -3.0
O=C1NCCC/C1=N/Nc1ccc(F)cc1 | -9.2 | 1 | 2.2* | 1.6 | -4.1
C=CCN1C(=O)/C(=C\C=C2\N(C)c3ccccc3C2(C)C)SC1=S | -3.7 | 0.5 | 0.7 | 0.8 | 48.6
c1ccc(CCn2nnnc2CN2CCCc3ccccc32)cc1 | -14.0 | 1 | 2.1* | 1 | -3.0
Cc1ccc(N2NC(C)(c3cccs3)NC2=S)cc1 (configuration not stated) | 7.7 | 1 | 2.7* | 1.6 | 0.5
O=C1C=C(NCCc2ccccc2)C2(CCCCC2)O1 | 5.9 | 1 | 1.1 | 1.1 | -2.1
Cc1cc(C(=O)CSc2nnnn2-c2ccc(O)cc2)c(C)n1C | 4.6 | 1 | 0.9 | 1 | -0.5
S=c1[nH]nc(-c2ccco2)n1/N=C/c1ccc(Cl)cc1 | 54.0* | 1 | 0.8 | 0.9 | 0.6
Cc1ccc(NS(=O)(=O)c2cc(NC(=O)c3ccc4c(c3)NC(=O)CS4)ccc2C)c(C)c1 | -11.9 | 1.1 | 0.9 | 0.6 | -8.7
C#CCOCCOCCOCCNc1nc(N2CCN(C(=O)[C@H](CCC(=O)O)n3cc(C(N)CO)nn3)CC2)nc(N2CCN(C(=O)[C@H](CCC(=O)O)n3cc(C(N)[C@H](C)CC)nn3)CC2)n1 (some centres not stated) | -8.2 | 1 | 1.4 | 1.3 | -4.9
CC1=NN(C(=O)c2ccc(Cn3cc([N+](=O)[O-])cn3)cc2)C(O)(C(F)(F)F)C1 (configuration not stated) | -10.9 | 1.1 | 0.9 | 1 | -5.1
COc1ccc(C(=O)Cc2nnc(C)s2)cc1 | -5.9 | 1 | 0.8 | 1 | -4.0
O=C(C1CCCCC1)N1CCN=C1SCc1cccc([N+](=O)[O-])c1 | -3.6 | 1 | 1 | 1 | -4.4
SMILES | TNAP inh no acc | TNAP act hi DEA | PMI act hi M6P | PMI act | TNAP inh hiacc
O=C(NC(c1ccccc1)c1ccccc1)c1ccc(=O)[nH]n1 | -11.5 | 1 | 0.9 | 0.9 | -4.9
O=C(N/N=C/c1ccc(O)c(O)c1)c1ccc(CSc2cccc3cccnc23)cc1 | 57.3* | 0.8 | 0.9 | 0.8 | 20.8
O=C(Nc1ccc(NC(=O)c2sc3ccccc3c2Cl)cc1)c1ccco1 | -13.2 | 1 | 1 | 0.8 | -0.7
CSCCC(=O)Nc1nc(-c2ccccn2)cs1 | -39.5 | 1 | 2.2* | 1.7 | 0.3
[O-]C1=N/[N+](=C/c2ccccc2Cl)CC1 | -9.3 | 1 | 2* | 1.5 | -4.0
O=C(O)C1CC=CCC1C(=O)NNc1ccccc1 (configuration not stated) | -12.4 | 1.1 | 2.7* | 1.9 | -5.3
Cc1ccc(C)c(S(=O)(=O)N=Nc2c(O)[nH]c3ccccc23)c1 | -2.6 | 1 | 2.1* | 1.8 | 2.3
CCN(CC)S(=O)(=O)c1cccc(NC(=O)COc2ncnc3sccc23)c1 | -2.9 | 1 | 1 | 0.9 | -1.9
CC1=CC(=C(C#N)C#N)C=C(C)N1CCC(C)C | -1.8 | 1 | 1 | 1 | 0.8
CC1(c2ccc(O)cc2)NC(=O)N(c2ccccc2)N1 (configuration not stated) | -10.8 | 1.1 | 1 | 1.1 | -5.1
Cc1ccc(NN=C2c3ccccc3-c3ccccc32)cc1 | 7.6 | 1 | 2.2* | 1.3 | 3.0
CC1(c2ccccc2)NC(=S)N2C1NC(=S)N2c1ccccc1 (configuration not stated) | -35.7 | 1 | 1.2 | 1.1 | 0.9
Cc1ccc(SCc2cc(=O)[nH]c(Nc3nc(C)c4ccc(C)cc4n3)n2)cc1 | -110.2 | 1 | 2* | 1.5 | -3.3
CCOC(=O)C(NS(=O)(=O)c1ccccc1)(C(F)(F)F)P(=O)(OCC(C)C)OCC(C)C (configuration not stated) | -23.9 | 1 | 2* | 1.8 | -2.3
CCOC(=O)C(=NC1CCS(=O)(=O)C1)NNc1ccc(Br)cc1 (configuration not stated) | 3.9 | 1 | 2.4* | 1.6 | 2.8
Nc1c(C(=O)C2CC2)sc2nc(-c3ccccc3)cc(C(F)(F)F)c12 | -7.1 | 1 | 2* | 1.5 | -0.3
O=C(CN(c1ccccc1)S(=O)(=O)c1ccccc1[N+](=O)[O-])Nc1ccccc1C(=O)N1CCOCC1 | -5.7 | 1 | 1 | 1 | 1.9
Cc1ccsc1/C=c1\sc2ncnn2c1=O | 83.9* | 0.8 | 1.1 | 1.1 | 23.5
CCOc1cc(/C=C2\CCC/C(=C\c3cc(Cl)c(O)c(OCC)c3)C2=O)cc(Cl)c1O | 49.3 | 0.5 | 0.7 | 0.9 | 53.4*
Cc1c(C(=O)O)oc2c1/C(=N\O)CC(C)(C)C2 | -5.6 | 1 | 1.1 | 1.2 | -2.0
CCC(C)(NC(=O)c1ccc2c(c1)OCO2)C(=O)NC1CCCCC1 (configuration not stated) | -10.6 | 1 | 1 | 1.1 | -3.1
Cc1cc(F)ccc1NCc1ccc([N+](=O)[O-])cc1 | -2.1 | 1 | 1 | 1 | 2.7
CC(=O)c1ccc2noc(-c3ccc(Cl)cc3)c2c1 | -6.6 | 1 | 1.9 | 1.7 | -0.4
